Reference: ChEMBL document CHEMBL3875209, “Synthesis and biological evaluation of cis-restricted triazole/tetrazole mimics of combretastatin-benzothiazole hybrids as tubulin polymerization inhibitors and apoptosis inducers” (Bioorg Med Chem, 2017)
The source made the active and inactive calls. The calls are words filed in the database; no cut-off is given here.

Experiments:
A549 [1] = assay: Induction of ROS generation in human A549 cells at 100 nM after 48 hrs by DCFDA staining based flow cytometry (reference value: 4.4%); format: functional
A549 [2] = assay: Induction of mitochondrial membrane potential loss in human A549 cells assessed as intact mitochondrial membrane at 100 nM after 48 hrs by JC-1 staining based flow cytometry (reference value: 95.9%); format: functional
A549 [3] = assay: Induction of mitochondrial membrane potential loss in human A549 cells at 100 nM after 48 hrs by JC-1 staining based flow cytometry (reference value: 3.8%); format: functional
A549 [4] = assay: Induction of apoptosis in human A549 cells assessed as nuclei condensation at 50 nM after 48 hrs by Hoechst 33258 staining based fluorescence microscopic analysis; format: functional, cell-based
How it was run: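 A549 cells (5 × 10⁴/well) allowed to adhere 48 h, then treated at 50 nM for 48 h at 37 °C. Fixed in 4% paraformaldehyde at 4 °C for 10 min and stained with Hoechst 33258 (5 µg/mL) for 30 min at room temperature. Nuclear condensation scored by fluorescence microscopy (ex 350/em 460 nm, 10X).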

[5] = Antiproliferative activity against human HeLa cells after 48 hrs by MTT assay; format: functional, cell-based
How it was run: (§1)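 MTT assay. Cells seeded in DMEM with 10% FBS and left 24 h at 37 °C in CO2 before compound treatment for 48 h. MTT (5 mg/mL stock) added for 4 h, formazan dissolved in DMSO, absorbance read at 570 nm. IC50 taken as the mean of three independent experiments.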

A549 [6] = assay: Induction of apoptosis in human A549 cells assessed as late apoptotic cells at 100 nM after 48 hrs by Annexin-V FITC/propidium iodide staining based flow cytometry (reference value: 0.6%); format: functional
[7] = Antiproliferative activity against human A549 cells after 48 hrs by MTT assay; format: functional, cell-based; conditions: A549, 48 h; how it was run: as §1
A549 [8] = assay: Induction of apoptosis in human A549 cells assessed as live cells at 100 nM after 48 hrs by Annexin-V FITC/propidium iodide staining based flow cytometry (reference value: 94.2%); format: functional
[9] = Cell cycle arrest in human A549 cells assessed as accumulation at G2/M phase at 50 nM after 48 hrs by propidium iodide staining based flow cytometry (reference value: 12.1%); format: functional
How it was run: (§2)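 A549 cells exposed for 48 h at 50 or 100 nM. Cells harvested, washed in PBS, fixed in ice-cold 70% ethanol and stained with propidium iodide. Phase distribution (G0/G1, S, G2/M) measured by flow cytometry against untreated cells.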

[10] = Cell cycle arrest in human A549 cells assessed as accumulation at G0/G1 phase at 100 nM after 48 hrs by propidium iodide staining based flow cytometry (reference value: 78.5%); format: functional; how it was run: as §2
[11] = Cell cycle arrest in human A549 cells assessed as accumulation at S phase at 50 nM after 48 hrs by propidium iodide staining based flow cytometry (reference value: 9.4%); format: functional; how it was run: as §2
[12] = Antiproliferative activity against human HepG2 cells after 48 hrs by MTT assay; format: functional, cell-based; conditions: HepG2, 48 h; how it was run: as §1
[13] = Antiproliferative activity against human MCF7 cells after 48 hrs by MTT assay; format: functional, cell-based; conditions: MCF7, 48 h; how it was run: as §1
A549 [14] = assay: Induction of apoptosis in human A549 cells assessed as necrotic cells at 100 nM after 48 hrs by Annexin-V FITC/propidium iodide staining based flow cytometry (reference value: 0.1%); format: functional
[15] = Inhibition of porcine brain tubulin polymerization in presence of GTP by fluorescence assay; parameters: species or system Sus scrofa
How it was run: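 Tubulin polymerization IC50: compounds preincubated with tubulin at 0.5, 1, 2, 3 and 5 µM. Reactions in PEM buffer with […], polymerization followed by reporter fluorescence at ex 360/em 420 nm, with CA-4 as reference.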

[16] = Antiproliferative activity against human DU145 cells after 48 hrs by MTT assay; format: functional, cell-based; conditions: DU-145, 48 h; how it was run: as §1
A549 [17] = assay: Induction of apoptosis in human A549 cells assessed as early apoptotic cells at 100 nM after 48 hrs by Annexin-V FITC/propidium iodide staining based flow cytometry (reference value: 5.2%); format: functional
[18] = Cell cycle arrest in human A549 cells assessed as accumulation at S phase at 100 nM after 48 hrs by propidium iodide staining based flow cytometry (reference value: 9.4%); format: functional; how it was run: as §2
Sus scrofa = species on record: Sus scrofa; assay: Inhibition of porcine brain tubulin polymerization at 3 uM in presence of GTP by fluorescence assay relative to control
How it was run: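 Fluorescence-reporter tubulin polymerization kit: PEM buffer with […], compound at 3 µM final, CA-4 as positive control. Fluorescence followed at ex 360/em 420 nm for 1 h at 37 °C. Mean ± SD of two experiments run in triplicate.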

Homo sapiens = species on record: Homo sapiens; assay: Inhibition of colchicine binding to tubulin (unknown origin) at 5 to 20 uM after 60 mins by fluorescence assay
How it was run: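 Tubulin (3 µM) incubated with compound at 5–20 µM, with and without colchicine (3 µM), in 30 mM Tris for 60 min at 37 °C. Fluorescence read at ex 350/em 435 nm. Tris blank and the colchicine-free signal were subtracted, and values normalized to DMSO. CA-4 and vinblastine served as controls.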

A549 [19] = assay: Inhibition of alpha-tubulin polymerization in human A549 cells assessed as disruption of microtubule organization at 50 nM after 48 hrs by FITC/DAPI staining based immunofluorescence microscopic assay; format: cell-based
How it was run: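 A549 cells on coverslips treated at 50 nM for 48 h. Fixed in 3.5% formaldehyde/PBS, permeabilized with Triton X-100/Tween-20, blocked in 2% BSA. Anti-tubulin primary (1:200, 4 h) and FITC anti-mouse secondary (1:500, 1 h), DAPI mounting, confocal imaging.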

A549 [20] = assay: Inhibition of alpha-tubulin polymerization in human A549 cells assessed as increase in soluble tubulin fraction at 1 uM after 48 hrs by Western blot method; format: cell-based
How it was run: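 A549 cells (1 × 10⁵/well) treated at 1 µM for 48 h alongside DMSO, CA-4 and paclitaxel controls. Soluble fraction released with warm Pipes-KOH pH 6.8/Triton lysis buffer (3 min, 30 °C); insoluble fraction taken in Laemmli buffer. Both fractions blotted on SDS-10% PAGE with anti-α-tubulin and ECL detection.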

A549 [21] = assay: Induction of mitochondrial membrane potential loss in human A549 cells assessed as intact mitochondrial membrane at 50 nM after 48 hrs by JC-1 staining based flow cytometry (reference value: 95.9%); format: functional
[22] = Cell cycle arrest in human A549 cells assessed as accumulation at G2/M phase after 48 hrs by propidium iodide staining based flow cytometry; format: functional; how it was run: as §2
A549 [23] = assay: Induction of apoptosis in human A549 cells assessed as late apoptotic cells at 50 nM after 48 hrs by Annexin-V FITC/propidium iodide staining based flow cytometry (reference value: 0.6%); format: functional
[24] = Cell cycle arrest in human A549 cells assessed as accumulation at G2/M phase at 100 nM after 48 hrs by propidium iodide staining based flow cytometry; format: functional; how it was run: as §2
A549 [25] = assay: Induction of mitochondrial membrane potential loss in human A549 cells at 50 nM after 48 hrs by JC-1 staining based flow cytometry (reference value: 3.8%); format: functional
A549 [26] = assay: Induction of apoptosis in human A549 cells assessed as live cells at 50 nM after 48 hrs by Annexin-V FITC/propidium iodide staining based flow cytometry (reference value: 94.2%); format: functional
[27] = Depolarization of mitochondrial membrane potential in human A549 cells after 48 hrs by JC-1 staining based flow cytometry; format: functional, cell-based
A549 [28] = assay: Induction of apoptosis in human A549 cells assessed as early apoptotic cells at 50 nM after 48 hrs by Annexin-V FITC/propidium iodide staining based flow cytometry (reference value: 5.2%); format: functional
[29] = Cell cycle arrest in human A549 cells assessed as accumulation at G0/G1 phase at 50 nM after 48 hrs by propidium iodide staining based flow cytometry (reference value: 78.5%); format: functional; how it was run: as §2
A549 [30] = assay: Induction of ROS generation in human A549 cells at 50 nM after 48 hrs by DCFDA staining based flow cytometry (reference value: 4.4%); format: functional
A549 [31] = assay: Induction of apoptosis in human A549 cells assessed as necrotic cells at 50 nM after 48 hrs by Annexin-V FITC/propidium iodide staining based flow cytometry (reference value: 0.1%); format: functional
A549 [32] = assay: Induction of apoptosis in human A549 cells after 48 hrs by Annexin-V FITC/propidium iodide staining based flow cytometry; format: functional, cell-based
A549 [33] = assay: Induction of apoptosis in human A549 cells assessed as increase in caspase-3 expression at 50 nM after 48 hrs by Western blot method; format: functional, cell-based
How it was run: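 Caspase-3 western blot of A549 lysates after 48 h at 50 nM. Proteins extracted in RIPA buffer, 50 µg per lane on 10% SDS-PAGE, transferred to PVDF and blocked with BSA. Primary antibody incubated 24 h, HRP secondary 1 h, chemiluminescent detection, with β-actin as loading control.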

| Compound | Activity (A549 [1]) [%] | Activity (A549 [2]) [%] | Activity (A549 [3]) [%] | Activity (A549 [4]) | IC50 [5] [nM] | Activity (A549 [6]) [%] | IC50 [7] [nM] | Activity (A549 [8]) [%] | Activity [9] [%] | Activity [10] [%] | Activity [11] [%] | IC50 [12] [nM] | IC50 [13] [nM] | Activity (A549 [14]) [%] | IC50 [15] [nM] | IC50 [16] [nM] | Activity (A549 [17]) [%] | Activity [18] [%] | inhibition (Sus scrofa) [%] | inhibition (Homo sapiens) | also measured |
| --- | --- | --- | --- | --- | --- | --- | --- | --- | --- | --- | --- | --- | --- | --- | --- | --- | --- | --- | --- | --- | --- |
| Cc1cc(-c2nc3cc(F)ccc3s2)ccc1N | 10 | 81.8 | 16 | – | – | – | – | – | – | – | – | – | – | – | – | – | – | – | – | – | – |
| COc1ccc(/C=C\c2cc(OC)c(OC)c(OC)c2)cc1O [COMBRETASTATIN A4] | 18 | 74.9 | 21.8 | Active | 5 | 13.3 | 58 | 60.8 | 31.3 | 26.1 | 12.6 | 9 | 43 | 1.7 | 1600 | 69 | 24.2 | 15.9 | 73.2 | Active | inhibition (A549 [19]): Active; inhibition (A549 [20]): Active |
| COc1ccc2nc(-c3ccc(-n4cnnc4-c4cc(OC)c(OC)c(OC)c4)c(C)c3)sc2c1 | 12.3 | 80.5 | 16.9 | Active | 160 | 9.2 | 54 | 66 | 25.9 | 21.5 | 10.6 | 670 | 1130 | 1.1 | 1670 | 480 | 23.7 | 17.6 | 72.9 | Active | Activity (A549 [21]): 87.2%; Activity [22]: Dose-dependent effect; Activity (A549 [23]): 8.1%; Activity [24]: 59.5%; Activity (A549 [25]): 11%; Activity (A549 [26]): 77.3%; Activity [27]: Dose-dependent effect; Activity (A549 [28]): 13.5%; Activity [29]: 63.7%; Activity (A549 [30]): 6.8%; Activity (A549 [31]): 1.1%; Activity (A549 [32]): Dose-dependent effect; Activity (A549 [33]): Active; inhibition (A549 [19]): Active; inhibition (A549 [20]): Active |
| COc1cc(-c2nncn2-c2ccc(-c3nc4ccc(F)cc4s3)cc2C)cc(OC)c1OC | 20.9 | 74.4 | 22.2 | Active | 150 | 8.2 | 48 | 63.9 | 25.1 | 19.8 | 14.7 | 300 | 1410 | 0.7 | 1000 | 280 | 27.2 | 15.4 | 74.4 | Active | Activity (A549 [21]): 85.2%; Activity [22]: Dose-dependent effect; Activity (A549 [23]): 5.8%; Activity [24]: 65.5%; Activity (A549 [25]): 12.8%; Activity (A549 [26]): 78.3%; Activity [27]: Dose-dependent effect; Activity (A549 [28]): 15.1%; Activity [29]: 60.6%; Activity (A549 [30]): 10.4%; Activity (A549 [31]): 0.8%; Activity (A549 [32]): Dose-dependent effect; Activity (A549 [33]): Active; inhibition (A549 [19]): Active; inhibition (A549 [20]): Active |
